# Laboratory results as given in the RNAGym collection of RNA variant scans (doi:10.1126/science.aae0568).
# Fewer inactive variants are shown than the library holds.
# B1: tRNA (parent)
# chain: GUUCCGUUGGCGUAAUGGUAACGCGUCUCCCUCCUAAGGAGAAGACUGCGGGUUCGAGUCCCGUACGGAACG
# Variants of: B1
# Test: yeast fitness relative to wild type (ratio to wild type); higher = fitter; tRNA-Arg(CCU), competitive growth, 37 C, YPD
# In short: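 Genotype frequency changes were the basis for Darwinian fitness relative to wild type. The frequencies came from 100-nucleotide paired-end sequencing of gene amplicons from the start population and each end population of pooled yeast strains with tRNA-Arg(CCU) gene variants at the native locus. Competition ran in YPD at 37°C for 24 hours in six replicates, genotypes needed ≥ 100 starting reads, and estimates < 0.5 were set to 0.5.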
row,Variant,yeast fitness
1,GUUCCGUUGGCGUGAUGGUAACGCGUAUCCCUCCUAAGGAGAAGACUGCGGGUGCGAGUCCCGUACGGAACG [A14G C27A U54G],≤ 0.5
2,GUUCCGUUGGCGUGAUGGUAACGCGUAUCCCUCCUAAGGAGAAGUCUGCGGGUUCGAGUCCCGUACCGAACG [A14G C27A A45U G67C],0.521
3,GUUCCGUUGGCGUGAUGGUAACGCGUGUCCCUCGUAUGGAGAAGACUGCGGGUUCGAGUCCCGUACGGAACG [A14G C27G C34G A37U],0.61
4,GUUCCGUUGGCGUGAUGGUAACGCGUCUACAUCCUAAGGCGAAAACUGCGGGUUCGAGACCCGUACGGAACG [A14G C29A C31A A40C G44A U59A],≤ 0.5
5,GUUCCGUUGGCGUGAUGGUAACGUGUCUCCCUCCUAAGGAGAAGACUCCGGGUUCGAGUCCCGUAAGGAACG [A14G C24U G48C C66A],≤ 0.5
6,GUUCCGUUGGCGUGAUGGUAACGAGUCUCCUUCCUAAGGUGAAGACUGCGGGUUCGAGUCCCGUACGGAGCG [A14G C24A C31U A40U A70G],0.571
7,GUUCCGUUGGCGUGAUGGUAACGUGUCUCCCUCCUAAGGAGAAGACUGCGGGUUCGGGUCCCGUACGGAACG [A14G C24U A57G],0.639
8,GUUCCGUUGGCGUGAUGGUAACGCGUGUCCCUCCUAAGGAGAAGACUGCGGGUUCGAGUCCUGUACGGAACG [A14G C27G C62U],≤ 0.5
9,GUUCCGUUGGCGUGAUGGUAACGUGUCUCUCUCCUAAGGAGAAGACUGCGGGUUCGAGUACCGUACGGAACG [A14G C24U C30U C60A],≤ 0.5
10,GUUCCGUUGGCGUGAUGGUAACGUGUCUCCCUCCUAAGGAGACGACUGCGGGUUCGAGUCCCGUACGGAUCG [A14G C24U A43C A70U],≤ 0.5
11,GUUCCGUUGGCGUGAUGGUAAUGGGUCUCCCUCCUAAGGAGCAGACUGCGGGUUCGGGUCCCGUACGGAACG [A14G C22U C24G A42C A57G],≤ 0.5
12,GUUCCGUUGGCGUGAUGGUAACGCGUUUCCCUCCUAAGGAGAAGAAUGCGGGUUCGAGUCCCGUACGGAACG [A14G C27U C46A],0.673
13,GUUCCGUUGGCGUGAUGGUAACGUGUCUCCCUCCUAAGGAGAAGACUGCGGAUUCGAGUUCCGUACGGAACG [A14G C24U G52A C60U],≤ 0.5
14,GUUCCGUUGGCGUGAUGGUAACGCGUGUCCCUCCUAAGGAGAAGACUGCGGGUUCGAGUCCCGUUCGUAACG [A14G C27G A65U G68U],≤ 0.5
15,GUUCCGUUGGCGUGAUGGUAACGGGUCUCCUUCCUAAGGAGAAGACUGCGGGUUAGAGUCCCGUACGGAACG [A14G C24G C31U C55A],0.552
16,GUUCCGUUGGCGUGAUGGUAACGGGUCUCCCUCCUAAGGAGAAGACUGCGGAUUCGAGUCCCGUACGGAACG [A14G C24G G52A],≤ 0.5
17,GUUCCGUUGGCGUGAUGGUAACGCGUGUCCCUCCUAAGGAGAAGACUGCGGGUUCGAGUCCCGUACGGAACG [A14G C27G],0.562
18,GUUCCGUUGGCGUGAUGGUAACGCGUCUACCUCCUAAGGAGAAGACUGCGGGUUCGAGUCCUGUACGGAACG [A14G C29A C62U],≤ 0.5
19,GUUCCGUUGGCGUGAUGGUAACGCGUCUGCCUCCUAGGGAGAAGACUGCGGGUUCGAGUCCCGUAGGGAACG [A14G C29G A37G C66G],≤ 0.5

row,Variant,yeast fitness
1,GUUCCGUUGGCGUGAUGGUAACGAGUCUCCUUCCUAAGGUGAAGACUGCGGGUUCGAGUCCCGUACGGAACG [A14G C24A C31U A40U],≤ 0.5
2,GUUCCGUUGGCGUGAUGGUAACGUGUCUCCCUCCUAAGGAGAAGACUGUGGGUUCGAGUCCCGUACGGAACG [A14G C24U C49U],0.675
3,GUUCCGUUGGCGUGAUGGUAACGUGUCUCCCUCCUAAGGAGAAGACUGCGGGUUAGAGUCCCCUACGGAACG [A14G C24U C55A G63C],≤ 0.5
4,GUUCCGUUGGCGUGAUGGUAACGGGUCUCCCUCCUAAGGAGAACACUGCGGGUUCGACUCCCGUACGUAACG [A14G C24G G44C G58C G68U],≤ 0.5
5,GUUCCGUUGGCGUGAUGGUAACGGGUCUCCUUCCUAAGGAGAAGACUGCGGGUUGGAGUCCCCUACGGAACG [A14G C24G C31U C55G G63C],≤ 0.5
6,GUUCCGUUGGCGUGAUGGUAACGGGUCUCCCUCCUAAGGAGAAGACUGCGGGUUCGAGUCCCGUACGGAACG [A14G C24G],0.597
7,GUUCCGUUGGCGUGAUGGUAACGGGUCUCCUUCCUAAGGAGAAGACUGCGGGUUCGAGUCCCGUAGGGAACG [A14G C24G C31U C66G],≤ 0.5
8,GUUCCGUUGGCGUGAUGGUAACGGGUCUCCCUCCUAAGGAGAAGACUGCAGGUUGGAGUCCCGUACGGAACG [A14G C24G G50A C55G],≤ 0.5
9,GUUCCGUUGGCGUGAUGGUAACGCGUCUGCCUCCUUAGGAGAAGAGUGCGGGUUCGAGUCCCGUACGGAACG [A14G C29G A36U C46G],≤ 0.5
10,GUUCCGUUGGCGUGAUGGUAACGCGUCUACCUCCUAGGGAGAAGACUGCGGGUUCGAGUCCCGUACGGAACG [A14G C29A A37G],≤ 0.5
11,GUUCCGUUGGCGUGAUGGUAACGCGUUUCCCUCCUAAGGAGAAGACAGCGGGUUCGAGUCCUGUAUGGAACG [A14G C27U U47A C62U C66U],≤ 0.5
12,GUUCCGUUGGCGUGAUGGUAACGCGUCUGCCUCCUAGGGAGAAGAUUGCGGGUUCGAGUCCCGUAGGGAACG [A14G C29G A37G C46U C66G],≤ 0.5
13,GUUCCGUUGGCGUGAUGGUAACGGGUCUCCUUCCUAAGGAGAAGACUGCGGGUUCGAGUCCCGUACGAAACG [A14G C24G C31U G68A],≤ 0.5
14,GUUCCGUUGGCGUGAUGGUAACGGGUCUCCUUCCUAAGGAGAAGACUGCGGGUUAGAGUCACGUACGGAACG [A14G C24G C31U C55A C61A],≤ 0.5
15,GUUCCGUUGGCGUGAUGGUAACGCGUUUCCCUCCUAAGGAGAAGACUGAGGGAUCGAGUCUCGUACGGAACG [A14G C27U C49A U53A C61U],≤ 0.5
16,GUUCCGUUGGCGUGAUGGUAAUGCGUCUACCUCCUAAGGAGAAGACUGCGGGUUCGAGUCCCGUACGGAACG [A14G C22U C29A],≤ 0.5
17,GUUCCGUUGGCGUGAUGGUAACGCGUCUGCCUCCUAAGGAGAAGACUGCGGGUUCGAGUCCCGUACGGAACG [A14G C29G],0.564
18,GUUCCGUUGGCGUGAUGGUAACGGGUCUCCCUCCUAAGGAGCAGACUGCGGGUUCGAGUCCCAUACGGAACG [A14G C24G A42C G63A],≤ 0.5
19,GUUCCGUUGGCGUGAUGGUAACGCGUGUCUGUCCUAAGGAGAAGACUGCGGGUUCGAGUCCCGUACGGAACG [A14G C27G C30U C31G],0.76
